Where a SMILES comes first, the peptide text is derived from it. [ ]: non-standard residue; d: D form. The star is where a group is joined. Phe(4-CN) = N#Cc1ccc(C[C@H](N)C(=O)O)cc1; Hydrocinnamoyl = O=C(CCc1ccccc1)*; hPhe = N[C@@H](CCc1ccccc1)C(=O)O; 2Thi = N[C@@H](Cc1cccs1)C(=O)O; Orn = NCCC[C@H](N)C(=O)O
Biological target: T1, Serine racemase (Homo sapiens) (UniProt Q9GZT4)
T1 sequence (whole entry): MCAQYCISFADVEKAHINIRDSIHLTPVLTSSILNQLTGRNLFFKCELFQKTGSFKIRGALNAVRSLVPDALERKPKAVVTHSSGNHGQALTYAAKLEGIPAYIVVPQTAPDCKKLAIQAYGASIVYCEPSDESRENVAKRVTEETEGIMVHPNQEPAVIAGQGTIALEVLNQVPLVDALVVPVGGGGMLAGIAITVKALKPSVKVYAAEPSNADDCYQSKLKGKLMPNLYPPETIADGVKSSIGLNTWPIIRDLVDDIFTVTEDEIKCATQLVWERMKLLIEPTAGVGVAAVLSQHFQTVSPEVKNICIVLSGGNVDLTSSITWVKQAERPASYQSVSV
Assay: Inhibition of human serine racemase at 2 mM
How it was run: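 Recombinant His-tagged hSR (E. coli, Ni-NTA). Inhibitor tested at 2 mM in a DAAO/LDH-coupled assay of total racemization plus elimination, with the NADH decrease followed at 340 nm. Buffer: 200 mM TEA·HCl, 150 mM KCl, 50 µM PLP, 5 mM MgCl2, 2.5 mM ATP, 10 mM DTT. L-serine substrate. Reported as percent decrease in activity.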

Compound | inhibition
CC[C@@H](C)[C@H](NC(=O)[C@H](Cc1c[nH]cn1)NC(=O)CCc1ccccc1)C(N)=O | 74%
CCC(C)C[C@H](NC(=O)CCc1ccccc1)C(=O)N[C@@H](Cc1c[nH]cn1)C(N)=O (stereo partly specified) | 54%
CC[C@@H](C)[C@H](NC(=O)[C@H](CO)NC(=O)/C=C/c1cccnc1)C(N)=O | 10%
CC[C@@H](C)[C@H](NC(=O)[C@H](Cc1c[nH]cn1)NC(=O)CCc1ccccc1)C(=O)NCCOCCOCNC(=O)CCC(N)=O | 0%
CSCC[C@H](NC(=O)N1C(=O)OC[C@@H]1c1ccccc1)C(=O)N[C@@H](CCC(=O)O)C(N)=O | 8%
NC(=O)C[C@H](NC(=O)CCc1ccccc1)C(=O)N[C@@H](Cc1c[nH]cn1)C(N)=O (Hydrocinnamoyl-Asn-His-NH2) | 42%
NCCCC[C@H](NC(=O)[C@H](Cc1c[nH]cn1)NC(=O)CCc1ccccc1)C(N)=O (Hydrocinnamoyl-His-Lys-NH2) | 40%
NCCC[C@H](NC(=O)[C@H](Cc1c[nH]cn1)NC(=O)CCc1ccccc1)C(N)=O (Hydrocinnamoyl-His-[Orn]-NH2) | 49%

Other lines, results leading:

inhibition | Compound
0% | N#Cc1ccc(C[C@H](NC(=O)c2ccc(-c3ccccc3)cc2)C(=O)NC2(C(N)=O)CCC(O)CC2)cc1 (stereo partly specified)
4% | NC(=O)[C@H](Cc1cccc(C(=O)c2ccccc2)c1)NC(=O)[C@H](Cc1ccccc1)NC(=O)COCC(=O)O
57% | CC(C)C[C@H](NC(=O)[C@H](Cc1c[nH]cn1)NC(=O)CCc1ccccc1)C(N)=O (Hydrocinnamoyl-His-Leu-NH2)
68% | NC(=O)[C@H](Cc1cccs1)NC(=O)[C@H](Cc1c[nH]cn1)NC(=O)CCc1ccccc1 (Hydrocinnamoyl-His-[2Thi]-NH2)
70% | NC(=O)[C@H](CCc1ccccc1)NC(=O)[C@H](Cc1c[nH]cn1)NC(=O)CCc1ccccc1 (Hydrocinnamoyl-His-[hPhe]-NH2)
72% | N#Cc1ccc(C[C@H](NC(=O)CCc2ccccc2)C(=O)N[C@@H](Cc2c[nH]cn2)C(N)=O)cc1 (Hydrocinnamoyl-[Phe(4-CN)]-His-NH2)

Biological target: T2, Serine racemase (Homo sapiens, UniProt Q9GZT4)
T2 sequence (Q9GZT4 whole entry): T1 sequence (whole entry)
Assay: Inhibition of human serine racemase
How it was run: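 His-tagged hSR expressed in E. coli BL21 and Ni-NTA purified. Combined racemization plus elimination rate coupled via DAAO and LDH; NADH decrease read at 340 nm. Mix: 200 mM TEA·HCl, 150 mM KCl, 50 µM PLP, 5 mM MgCl2, 2.5 mM ATP, 10 mM DTT, 0.3 mM NADH. Varied L-serine against fixed inhibitor levels (0–2 mM), 40 min preincubation. KI obtained by global fit of data.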

Ki | Compound
610 µM | CC[C@@H](C)[C@H](NC(=O)[C@H](Cc1c[nH]cn1)NC(=O)CCc1ccccc1)C(N)=O
320 µM | NC(=O)[C@H](CCc1ccccc1)NC(=O)[C@H](Cc1cnc[nH]1)NC(=O)CCc1ccccc1 (Hydrocinnamoyl-His-[hPhe]-NH2)
